≈ marks a conversion by molar mass, not a printed value.
Tests used:
Assay type in all cases: functional
Candida albicans [1] = test: Antifungal activity against Candida albicans SC5314 assessed as maximum log cell kill at 4 times MIC after 24 to 48 hrs by time-kill method
Nakaseomyces glabratus [2] = test: Antifungal activity against Candida glabrata isolate 1 assessed as maximum log cell kill at 16 times MIC after >48 hrs by time-kill method
Candida albicans [3] = test: Antifungal activity against Candida albicans ATCC 90029 assessed as maximum log cell kill at 16 times MIC after >48 hrs by time-kill method
Nakaseomyces glabratus [4] = test: Antifungal activity against Candida glabrata isolate 2 assessed as maximum log cell kill at 4 times MIC after 24 hrs by time-kill method
Candida albicans [5] = test: Antifungal activity against Candida albicans ATCC 90029 assessed as maximum log cell kill at 4 times MIC after >48 hrs by time-kill method
Candida parapsilosis [6] = test: Antifungal activity against Candida parapsilosis isolate 1 assessed as maximum log cell kill at MIC after 24 hrs by time-kill method
Candida parapsilosis [7] = test: Antifungal activity against Candida parapsilosis isolate 2 assessed as maximum log cell kill at 16 times MIC after 24 hrs by time-kill method
Nakaseomyces glabratus [8] = test: Antifungal activity against Candida glabrata isolate 2 assessed as maximum log cell kill at 16 times MIC after 24 to 48 hrs by time-kill method
Candida parapsilosis [9] = test: Antifungal activity against Candida parapsilosis isolate 2 assessed as maximum log cell kill at MIC after >48 hrs by time-kill method
Summary of the method: (§1)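 Bloodstream isolate colonies from 48-h Sabouraud dextrose agar cultures were suspended in sterile water. […] Samples taken 0–72 h were plated for CFU. Value is the maximum log difference from drug-free control per time window. Run in duplicate.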

Nakaseomyces glabratus [10] = test: Antifungal activity against Candida glabrata isolate 2 assessed as maximum log cell kill at 16 times MIC after >48 hrs by time-kill method
Candida parapsilosis [11] = test: Antifungal activity against Candida parapsilosis isolate 2 by Etest; settings: Lodderomyces parapsilosis
Nakaseomyces glabratus [12] = test: Antifungal activity against Candida glabrata isolate 1 assessed as maximum log cell kill at MIC after >48 hrs by time-kill method
Candida parapsilosis [13] = test: Antifungal activity against Candida parapsilosis isolate 2 assessed as maximum log cell kill at 16 times MIC after 24 to 48 hrs by time-kill method
Candida albicans [14] = test: Antifungal activity against Candida albicans SC5314 assessed as maximum log cell kill at 16 times MIC after 24 hrs by time-kill method
Nakaseomyces glabratus [15] = test: Antifungal activity against Candida glabrata isolate 2 assessed as maximum log cell kill at MIC after 24 hrs by time-kill method
Candida parapsilosis [16] = test: Antifungal activity against Candida parapsilosis isolate 1 assessed as maximum log cell kill at 16 times MIC after >48 hrs by time-kill method
Candida albicans [17] = test: Antifungal activity against Candida albicans ATCC 90029 by Etest
Summary of the method: (§2)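 MIC by Etest, checked against the CLSI (NCCLS M27-A2) broth microdilution method. Both methods agreed within twofold.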

Nakaseomyces glabratus [18] = test: Antifungal activity against Candida glabrata isolate 1 assessed as maximum log cell kill at MIC after 24 to 48 hrs by time-kill method
Candida parapsilosis [19] = test: Antifungal activity against Candida parapsilosis isolate 1 assessed as maximum log cell kill at 4 times MIC after >48 hrs by time-kill method
Candida parapsilosis [20] = test: Antifungal activity against Candida parapsilosis isolate 1 assessed as maximum log cell kill at MIC after 24 to 48 hrs by time-kill method
Candida albicans [21] = test: Antifungal activity against Candida albicans ATCC 90029 assessed as maximum log cell kill at 16 times MIC after 24 to 48 hrs by time-kill method
Candida albicans [22] = test: Antifungal activity against Candida albicans SC5314 assessed as maximum log cell kill at MIC after 24 hrs by time-kill method
Candida albicans [23] = test: Antifungal activity against Candida albicans SC5314 assessed as maximum log cell kill at 16 times MIC after 24 to 48 hrs by time-kill method
Candida parapsilosis [24] = test: Antifungal activity against Candida parapsilosis isolate 2 assessed as maximum log cell kill at MIC after 24 to 48 hrs by time-kill method; summary of the method: as §1
Nakaseomyces glabratus [25] = test: Antifungal activity against Candida glabrata isolate 1 assessed as maximum log cell kill at 4 times MIC after >48 hrs by time-kill method
Candida parapsilosis [26] = test: Antifungal activity against Candida parapsilosis isolate 2 assessed as maximum log cell kill at 16 times MIC after >48 hrs by time-kill method
Candida albicans [27] = test: Antifungal activity against Candida albicans ATCC 90029 assessed as maximum log cell kill at MIC after 24 hrs by time-kill method
Nakaseomyces glabratus [28] = test: Antifungal activity against Candida glabrata isolate 1 assessed as maximum log cell kill at 4 times MIC after 24 to 48 hrs by time-kill method
Candida parapsilosis [29] = test: Antifungal activity against Candida parapsilosis isolate 1 assessed as maximum log cell kill at 4 times MIC after 24 to 48 hrs by time-kill method
Candida albicans [30] = test: Antifungal activity against Candida albicans SC5314 assessed as maximum log cell kill at 4 times MIC after 24 hrs by time-kill method
Candida albicans [31] = test: Antifungal activity against Candida albicans ATCC 90029 assessed as maximum log cell kill at 4 times MIC after 24 hrs by time-kill method
Candida albicans [32] = test: Antifungal activity against Candida albicans ATCC 90029 assessed as maximum log cell kill at 16 times MIC after 24 hrs by time-kill method
Candida albicans [33] = test: Antifungal activity against Candida albicans SC5314 assessed as maximum log cell kill at MIC after 24 to 48 hrs by time-kill method
Nakaseomyces glabratus [34] = test: Antifungal activity against Candida glabrata isolate 2 assessed as maximum log cell kill at 4 times MIC after >48 hrs by time-kill method
Nakaseomyces glabratus [35] = test: Antifungal activity against Candida glabrata isolate 2 assessed as maximum log cell kill at 16 times MIC after 24 hrs by time-kill method
Candida albicans [36] = test: Antifungal activity against Candida albicans SC5314 by Etest; summary of the method: as §2
Nakaseomyces glabratus [37] = test: Antifungal activity against Candida glabrata isolate 2 assessed as maximum log cell kill at MIC after >48 hrs by time-kill method
Candida parapsilosis [38] = test: Antifungal activity against Candida parapsilosis isolate 2 assessed as maximum log cell kill at 4 times MIC after 24 hrs by time-kill method; summary of the method: as §1
Candida parapsilosis [39] = test: Antifungal activity against Candida parapsilosis isolate 2 assessed as maximum log cell kill at MIC after 24 hrs by time-kill method; summary of the method: as §1
Candida parapsilosis [40] = test: Antifungal activity against Candida parapsilosis isolate 1 assessed as maximum log cell kill at 16 times MIC after 24 hrs by time-kill method
Candida parapsilosis [41] = test: Antifungal activity against Candida parapsilosis isolate 1 assessed as maximum log cell kill at 4 times MIC after 24 hrs by time-kill method
Nakaseomyces glabratus [42] = test: Antifungal activity against Candida glabrata isolate 1 assessed as maximum log cell kill at MIC after 24 hrs by time-kill method
Candida albicans [43] = test: Antifungal activity against Candida albicans ATCC 90029 assessed as maximum log cell kill at MIC after >48 hrs by time-kill method
Candida parapsilosis [44] = test: Antifungal activity against Candida parapsilosis isolate 1 assessed as maximum log cell kill at 16 times MIC after 24 to 48 hrs by time-kill method
Nakaseomyces glabratus [45] = test: Antifungal activity against Candida glabrata isolate 1 assessed as maximum log cell kill at 16 times MIC after 24 to 48 hrs by time-kill method
Candida parapsilosis [46] = test: Antifungal activity against Candida parapsilosis isolate 2 assessed as maximum log cell kill at 4 times MIC after >48 hrs by time-kill method; summary of the method: as §1
Candida parapsilosis [47] = test: Antifungal activity against Candida parapsilosis isolate 1 assessed as maximum log cell kill at MIC after >48 hrs by time-kill method
Nakaseomyces glabratus [48] = test: Antifungal activity against Candida glabrata isolate 1 assessed as maximum log cell kill at 16 times MIC after 24 hrs by time-kill method
Candida albicans [49] = test: Antifungal activity against Candida albicans ATCC 90029 assessed as maximum log cell kill at MIC after 24 to 48 hrs by time-kill method
Candida albicans [50] = test: Antifungal activity against Candida albicans ATCC 90029 assessed as maximum log cell kill at 4 times MIC after 24 to 48 hrs by time-kill method
Nakaseomyces glabratus [51] = test: Antifungal activity against Candida glabrata isolate 1 by Etest; summary of the method: as §2
Nakaseomyces glabratus [52] = test: Antifungal activity against Candida glabrata isolate 2 assessed as maximum log cell kill at 4 times MIC after 24 to 48 hrs by time-kill method
Candida parapsilosis [53] = test: Antifungal activity against Candida parapsilosis isolate 1 by Etest; settings: Lodderomyces parapsilosis; summary of the method: as §2
Nakaseomyces glabratus [54] = test: Antifungal activity against Candida glabrata isolate 2 assessed as maximum log cell kill at MIC after 24 to 48 hrs by time-kill method
Nakaseomyces glabratus [55] = test: Antifungal activity against Candida glabrata isolate 1 assessed as maximum log cell kill at 4 times MIC after 24 hrs by time-kill method
Candida parapsilosis [56] = test: Antifungal activity against Candida parapsilosis isolate 2 assessed as maximum log cell kill at 4 times MIC after 24 to 48 hrs by time-kill method; summary of the method: as §1
Nakaseomyces glabratus [57] = test: Antifungal activity against Candida glabrata isolate 2 by Etest; summary of the method: as §2

**Q.** Which results are given for `C[C@@H](c1ncncc1F)[C@](O)(Cn1cncn1)c1ccc(F)cc1F` [VORICONAZOLE]?
**A.** LCK (Candida albicans [1]): -0.53; LCK (Nakaseomyces glabratus [2]): -1.17; LCK (Candida albicans [3]): -1.89; LCK (Nakaseomyces glabratus [4]): -1.1; LCK (Candida albicans [5]): -1.9; LCK (Candida parapsilosis [6]): -0.99; LCK (Candida parapsilosis [7]): -3.93; LCK (Nakaseomyces glabratus [8]): -2.49; LCK (Candida parapsilosis [9]): -0.88; LCK (Nakaseomyces glabratus [10]): -3.02; MIC (Candida parapsilosis [11]): 0.016 µg/mL (≈ 0.0458 µM); LCK (Nakaseomyces glabratus [12]): -0.99; LCK (Candida parapsilosis [13]): -3.94; LCK (Candida albicans [14]): -0.54; LCK (Nakaseomyces glabratus [15]): -1.02; LCK (Candida parapsilosis [16]): -2.69; MIC (Candida albicans [17]): 0.008 µg/mL (≈ 0.0229 µM); LCK (Nakaseomyces glabratus [18]): -0.74; LCK (Candida parapsilosis [19]): -2.37; LCK (Candida parapsilosis [20]): -0.91; LCK (Candida albicans [21]): -1.96; LCK (Candida albicans [22]): -0.61; LCK (Candida albicans [23]): -0.58; LCK (Candida parapsilosis [24]): -1.03; LCK (Nakaseomyces glabratus [25]): -1.08; LCK (Candida parapsilosis [26]): -4.15; LCK (Candida albicans [27]): -1.23; LCK (Nakaseomyces glabratus [28]): -0.78; LCK (Candida parapsilosis [29]): -2.67; LCK (Candida albicans [30]): -0.51; LCK (Candida albicans [31]): -1.34; LCK (Candida albicans [32]): -1.34; LCK (Candida albicans [33]): -0.56; LCK (Nakaseomyces glabratus [34]): -2.99; LCK (Nakaseomyces glabratus [35]): -1.15; MIC (Candida albicans [36]): 0.012 µg/mL (≈ 0.0344 µM); LCK (Nakaseomyces glabratus [37]): -2.78; LCK (Candida parapsilosis [38]): -2.7; LCK (Candida parapsilosis [39]): -1.86; LCK (Candida parapsilosis [40]): -1.68; LCK (Candida parapsilosis [41]): -1.64; LCK (Nakaseomyces glabratus [42]): -0.43; LCK (Candida albicans [43]): -1.63; LCK (Candida parapsilosis [44]): -2.74; LCK (Nakaseomyces glabratus [45]): -1; LCK (Candida parapsilosis [46]): -1.12; LCK (Candida parapsilosis [47]): -0.67; LCK (Nakaseomyces glabratus [48]): -0.59; LCK (Candida albicans [49]): -1.77; LCK (Candida albicans [50]): -1.84; MIC (Nakaseomyces glabratus [51]): 0.19 µg/mL (≈ 0.544 µM); LCK (Nakaseomyces glabratus [52]): -2.39; MIC (Candida parapsilosis [53]): 0.008 µg/mL (≈ 0.0229 µM); LCK (Nakaseomyces glabratus [54]): -2.23; LCK (Nakaseomyces glabratus [55]): -0.49; LCK (Candida parapsilosis [56]): -2.13; MIC (Nakaseomyces glabratus [57]): 0.032 µg/mL (≈ 0.0916 µM)

From ChEMBL document CHEMBL1155153, “Measurement of voriconazole activity against Candida albicans, C. glabrata, and C. parapsilosis isolates using time-kill methods validated by high-performance liquid chromatography” (2007)
